According to ChEMBL document CHEMBL4392831, “Discovery of a novel class of potent and selective tetrahydroindazole-based sigma-1 receptor ligands” (Bioorg Med Chem, 2019):
pKi: −log10 of the molar value.

Key:
[1] = biological target: T1, Sigma non-opioid intracellular receptor 1 (Homo sapiens, UniProt Q99720); experiment: Displacement of [3H]-(+)-pentazocine from sigma1 receptor (unknown origin) expressed in HEK293 cell membranes after 120 mins by microbeta scintillation counting method
How it was run: (§1)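 Radioligand binding run by an external screening program; sigma-1 tracer [3H]-pentazocine, sigma-2 tracer [3H]-DTG. Each compound first tested at a single 10 μM concentration. Those giving >50% inhibition were then titrated over a dose range to derive pKi.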

[2] = Displacement of [3H]-DTG from sigma2 receptor in guinea pig brain membranes after 120 mins in presence of sigma1 […] (+)-SKF10047 by microbeta scintillation counting method; format: cell membranes, Cavia porcellus
[3] = biological target: T1, Sigma non-opioid intracellular receptor 1; experiment: Displacement of [3H]-(+)-pentazocine from recombinant human sigma1 receptor expressed in HEK293 cell membranes after 120 mins by microbeta scintillation counting method
[4] = Thermodynamic solubility in pH 7.4 PBS buffer incubated for 16 hrs by UV-absorption spectroscopy; format: physicochemical; details: pH 7.4, 16 h
How it was run: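 A standard curve per compound was built from UV absorbance of acetonitrile dilutions (500 to 0.9 μM, DMSO held at 0.5%) made from DMSO stock. For the sample, 1 mg compound in 1 mL PBS pH 7.4 was stirred at 500 rpm for 16 h at room temperature, then equilibrated 30 min and passed through a 0.2 μm filter. Filtrate UV absorbance was read on a plate reader and solubility extrapolated from the curve.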

[5] = Stability in mouse liver microsomes assessed as parent compound remaining at 10 uM in presence of NADPH incubated for 60 mins at 37 degC by UPLC/MS analysis; format: ADME, Microsome; details: 1 h
How it was run: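 Mouse liver microsomes at 0.4 mg/mL with NADPH cofactor in phosphate buffer (0.5 M), compound at 10 μM, verapamil control. T0 sample quenched at once; others shaken 60 min at 37 °C, then stopped with 2 volumes ice-cold acetonitrile. After centrifugation, parent quantified by UPLC/MS in SRM mode. % remaining = (conc at 60 min / conc at 0 min) ×100. Duplicate runs, mean reported.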

[6] = biological target: Sigma intracellular receptor 2 (Homo sapiens, UniProt Q5BJF2); experiment: Displacement of [3H]-DTG from sigma2 receptor (unknown origin) after 120 mins in presence of sigma1 […] (+)-SKF10047 by microbeta scintillation counting method; details: for Ki: read-out: pKi (converted); how it was run: as §1
Chain of Sigma intracellular receptor 2 (Q5BJF2 whole entry): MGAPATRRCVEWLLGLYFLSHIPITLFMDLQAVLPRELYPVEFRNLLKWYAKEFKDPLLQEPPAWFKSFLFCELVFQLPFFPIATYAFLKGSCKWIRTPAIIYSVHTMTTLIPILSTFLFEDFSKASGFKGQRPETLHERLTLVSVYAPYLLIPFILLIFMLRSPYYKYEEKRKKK

[7] = species: Homo sapiens; experiment: Selectivity for sigma1 receptor (unknown origin) over sigma2 receptor (unknown origin)

T1 sequence (Q99720 whole entry): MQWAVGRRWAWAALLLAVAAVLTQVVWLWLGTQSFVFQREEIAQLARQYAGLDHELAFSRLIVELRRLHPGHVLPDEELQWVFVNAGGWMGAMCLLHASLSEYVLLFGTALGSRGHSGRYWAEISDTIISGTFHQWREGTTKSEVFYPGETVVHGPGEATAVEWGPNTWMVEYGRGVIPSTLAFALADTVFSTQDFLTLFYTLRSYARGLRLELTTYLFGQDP

| SMILES | pKi [1] | Ki [6] | further results |
| --- | --- | --- | --- |
| O=C(c1nn(-c2ccccc2)c2c1CC(NCCc1ccc(C(F)(F)F)cc1)CC2)N1CCCCC1 (stereo unspecified) | 6.50 |  |  |
| Cc1nc(-c2ccc(Cl)cc2)nc(OCCCN2CCCCC2)c1Cl |  |  | pKi [2]: 5.85; pKi [3]: 8.96 |
| O=C(c1c2c(nn1-c1ccccc1)CCC(NCCc1ccc3c(c1)OCO3)C2)N1CCCCC1 (stereo unspecified) | 7.20 | 31.6 nM | Therm solubility [4]: 655 µM; Stability [5]: 24% |
| CCCn1nc(C(=O)N(C)C)c2c1CCC(NCCc1ccc3c(c1)OCO3)C2 (stereo unspecified) | 6.30 | 398 nM |  |
| CCCn1nc(C(=O)N(C)C)c2c1CCC(NCCc1ccc(C(F)(F)F)cc1)C2 (stereo unspecified) | 5.60 | 631 nM |  |
| O=C(c1nn(-c2ccccc2)c2c1CC(NCc1ccccc1)CC2)N1CCCCC1 (stereo unspecified) | 6.20 | 501 nM | Therm solubility [4]: 1570 µM; Stability [5]: 0.3% |
| O=C(c1c2c(nn1-c1ccccc1)CCC(NCc1ccccc1)C2)N1CCCCC1 (stereo unspecified) | 7.40 | 126 nM |  |
| O=C(c1c2c(nn1-c1ccc(O)cc1)CCC(NCCc1ccccc1)C2)N1CCCCC1 (stereo unspecified) | 6.50 | 251 nM |  |
| CCCn1nc(C(=O)N2CCCCC2)c2c1CCC(NCCc1ccc(O)cc1)C2 (stereo unspecified) |  | 251 nM |  |
| NC(=O)c1ccc(-n2nc3c(c2C(=O)N2CCCCC2)CC(NCCc2ccccc2)CC3)cc1 (stereo unspecified) | 6.20 |  |  |
| O=C(c1c2c(nn1-c1ccc(F)cc1)CCC(NCc1ccc(F)cc1)C2)N1CCCCC1 (stereo unspecified) |  |  | Therm solubility [4]: 110 µM; Stability [5]: 25%; pKi ([6]; read-out: Ki): < 5.00; Selectivity ratio [7]: > 500 |
| O=C(c1nn(-c2ccccc2)c2c1CC(NCCc1ccc3c(c1)OCO3)CC2)N1CCCCC1 (stereo unspecified) | 6.30 | 316 nM |  |
| O=C(c1nn(Cc2ccccc2)c2c1CC(NCc1ccc(F)cc1)CC2)N1CCCCC1 (stereo unspecified) | 6.60 |  |  |
| O=C(c1nn(-c2ccccc2)c2c1CC(NCCc1ccc(F)cc1)CC2)N1CCCCC1 (stereo unspecified) | 6.90 | 100 nM |  |
| CCCn1nc(C(=O)N(C)C)c2c1CCC(NCc1ccc(F)cc1)C2 (stereo unspecified) |  | 2000 nM | Therm solubility [4]: 1780 µM; Stability [5]: 21% |
| O=C(c1c2c(nn1-c1ccccc1)CCC(NCc1ccc(F)cc1)C2)N1CCCCC1 (stereo unspecified) | 7.50 | 158 nM | Therm solubility [4]: 508 µM; Stability [5]: 7% |
| O=C(c1c2c(nn1-c1ccc(F)cc1)CCC(NCCc1ccncc1)C2)N1CCCCC1 (stereo unspecified) | 7.00 |  | Stability [5]: 21% |
| O=C(c1nn(-c2ccccc2)c2c1CC(NCCc1cccc(O)c1)CC2)N1CCCCC1 (stereo unspecified) | 6.70 |  |  |
| Cc1ccccc1NC(=N)Nc1ccccc1C [DITOLYLGUANIDINE] |  |  | pKi [2]: 7.55 |
| Clc1ccc(Cn2cc(NCCN3CCOCC3)nn2)cc1Cl |  |  | pKi [2]: < 5.00 |
| O=C(c1c2c(nn1-c1ccccc1)CCC(NCCc1ccc(C(F)(F)F)cc1)C2)N1CCCCC1 (stereo unspecified) | 6.70 |  |  |
| c1ccc(OCc2cc(OC[C@@H]3CCCN3)no2)cc1 |  |  | pKi [2]: 5.88; pKi [3]: 8.39 |
| CC(C)=CCN1CC[C@]2(C)c3cc(O)ccc3C[C@H]1[C@H]2C [(+)-PENTAZOCINE] |  |  | pKi [2]: 5.81 |
